Screens deposited in PubChem by several laboratories.
Most compounds without a hit are left out; they make up all but 3.7% or so of the library.
Mdm2 ligase inh: MDM2-luciferase reporter signal enhancers, primary screen, MDM2 E3 ligase inhibitor project, cell-based, luminescence, 1536-well. 210,000 compounds, 0.11% hits. E3 ubiquitin-protein ligase Mdm2 (Homo sapiens), Q00987. cell-based MDM2 ubiquitination luciferase reporter, 2 h; 0 = plate control, 100 = twice control, blank-subtracted. signal enhancement, % at 5 µM;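 active = signal enhancement of 30% or more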;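 also: luminescence tracks abundance of the self-degrading MDM2-luciferase fusion protein; higher signal means inhibition of MDM2 E3 ligase activity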
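system = mammalian cells stably expressing self-ubiquitinating, self-degrading MDM2 E3–luciferase fusion | quantity = 2000 cells per well seeded | incubation = 4 h cell settling then 2 h compound exposure, 37 °C | signal = SteadyLite luminescence, 15 min reagent step | benchmarks = plate control and blank wells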
CHOP UPR activ: activators of apoptotic CHOP UPR arm, primary screen, cell-based, CHO-CHOP luciferase reporter, luminescence, uHTS; UPR activation; percent of tunicamycin response over DMSO baseline; AID 449763, 2010; activation, % at 10 µM; 330,000 compounds, 0.34% hits;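 active = at 10 µM dose, activation of 40% or more, normalized to positive control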;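 also: 100% = tunicamycin at 10 µg/mL and 0% = DMSO alone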
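Test system: CHO CHOP reporter cells. Input: 500 CHO-CHOP cells per well. Medium: F12 with 10% FBS. Technique: luciferase luminescence. Measure: percent activation relative to tunicamycin control. Dosing: 10 µM compound, 0.5% DMSO. Timing: 16-18 h cell attachment, then 6 h compound exposure, 37 °C.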
Mdm2 MdmX PPI: inhibitors of human Mdm2-MdmX association, primary screen, cell-based, luminescence, split luciferase, SaOS-2, uHTS. SaOS-2 split-luciferase Mdm2/MdmX complementation. inhibition, % at 8 µM. 330,000 compounds, 3% hits;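 active = inhibition of at least 50% at 8 µM in the primary screen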
Beta2AR agonist: beta2AR agonists driving receptor internalization, primary screen, cell-based, FAP fluorogen, flow cytometry; 340,000 compounds, 0.43% hits; Beta-2 adrenergic receptor (Homo sapiens), P07550; Am2.2-beta2AR cells; response, % (concentration not given with the values);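 active = response above a set limit, near 3 SD of response in nonfluorescent compounds, cut at about 42% in these data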
Target sequence (P07550 whole entry, looked up): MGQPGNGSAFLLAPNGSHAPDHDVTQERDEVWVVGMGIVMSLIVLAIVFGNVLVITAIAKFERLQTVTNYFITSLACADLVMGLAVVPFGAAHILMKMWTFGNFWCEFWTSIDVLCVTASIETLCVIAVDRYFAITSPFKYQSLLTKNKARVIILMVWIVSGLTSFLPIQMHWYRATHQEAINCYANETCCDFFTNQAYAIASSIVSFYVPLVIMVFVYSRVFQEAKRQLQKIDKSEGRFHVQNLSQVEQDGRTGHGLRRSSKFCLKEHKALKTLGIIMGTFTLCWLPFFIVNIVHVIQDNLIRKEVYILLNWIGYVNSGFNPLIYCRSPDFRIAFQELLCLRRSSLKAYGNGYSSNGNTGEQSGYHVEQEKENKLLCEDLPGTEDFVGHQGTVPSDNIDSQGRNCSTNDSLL
UPR XBP1 act: activators of adaptive XBP1 UPR arm, primary screen, cell-based, CHO-XBP1 luciferase reporter, luminescence, uHTS | IRE1-XBP1 UPR activation; percent of tunicamycin response, DMSO as zero | activation, % at 20 µM | 330,000 compounds, 0.33% hits | AID 463104, 2010;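 active = versus positive control, 20 µM dose yields 30% or more activation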;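 also: 100% = tunicamycin at 10 µg/mL and 0% = DMSO only wells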
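assay system = CHO-XBP1 luciferase reporter cells | amount = 1000 cells/well | buffer or medium = F12 plus 10% FBS | compound dosing = single point, 20 µM final compound, 1% DMSO | incubation = 16-18 h cell attachment at 37 °C, then 6 h compound exposure | detection = Steady-Glo luminescence read | controls = tunicamycin 10 µg/mL and vehicle-only wells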
Dynein cargo inh: inhibitors of GR-EGFP nuclear translocation, primary screen, dynein cargo transport inhibitor project, imaging, high-content, 3617.4 mouse cells; test concentration mostly 20 µM; stimulated with dexamethasone, 1 µM; active compounds read low; z-score, hits read low; 220,000 compounds, 0.47% hits;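 active = plate z-score of nuclear minus cytoplasmic receptor signal below a set negative limit, without overly bright fluorescence or cell loss, cut at about -3.5 in these data, passing the limit was not always enough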;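 also: z-score of nuclear minus cytoplasmic ring GR-EGFP intensity difference per well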
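Buffer or medium: tetracycline-free induction medium containing charcoal-stripped FBS / Reagent: dexamethasone agonist, 1.0 µM final, for 30 min / Technique: automated 10x imaging of fixed Hoechst-stained cells / Times: induction 48 h, compound 1 h, agonist 30 min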
Mdm2-MdmX conf: Mdm2-MdmX complex disruptors, retested hits, confirmation, luminescence, single concentration | 10,000 compounds, 55% hits | Mdm2-MdmX binding, luminescent assay | shares compounds with Mdm2 MdmX PPI | inhibition, % at 8 µM; in the data active = inhibition above about 40%
Full FLuc ctr: full-length luciferase signal inhibition, confirmation, counter-screen for Mdm2/MdmX interaction inhibitor project, cell-based, single concentration, SaOS-2; shares compounds with Mdm2 MdmX PPI; SaOS-2 full-length luciferase counterscreen, luminescence; inhibition, % at 8 µM; 6,200 compounds, 77% hits; AID 504607, 2011;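 active = mean inhibition at 8 µM reaching about 37%, which flags the compound as non-specific, limit read from the data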;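 also: p53-null SaOS-2 cells with luciferase driven by a doxycycline-inducible promoter; compound on cells about two nights before reading with doxycycline added after day one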
* marks the source's active call; other numbers are inactive results.

`COc1ccc(-n2c(C)cc(/C=C3\SC(=S)N(Cc4ccco4)C3=O)c2C)cc1` gave Mdm2 ligase inh -2.3, Beta2AR agonist -242.0 and Dynein cargo inh -0.426.
`CC(NCC(=O)NC(=O)NC1CCCC1)c1ccc(Cl)cc1Cl` (stereo unspecified) gave CHOP UPR activ 0.7, Mdm2 MdmX PPI -6.5, Beta2AR agonist -8.1 and UPR XBP1 act 2.2.
`COC(=O)[C@]1(C)CCC[C@@]2(C)C3CC[C@@]4(C)C[C@]3(CCC21)CC(=O)N4` (stereo partly specified) gave CHOP UPR activ 0.8, Mdm2 MdmX PPI 5.2, Beta2AR agonist 5.0 and UPR XBP1 act 2.3.
`O=C1CCc2ccc(OCCCCN3CCN(c4cccc(Cl)c4Cl)CC3)cc2N1` gave CHOP UPR activ 1.1, Mdm2 MdmX PPI 52.3*, Beta2AR agonist 19.4, UPR XBP1 act -3.9 and Mdm2-MdmX conf 14.1.
Screening CCN1CCN(c2ccc(S(=O)(=O)N3CCCCC3)cc2NC(=O)/C=C/c2ccc(F)cc2)CC1 returned CHOP UPR activ 4.1, Mdm2 MdmX PPI 53.4*, Beta2AR agonist 24.2, UPR XBP1 act -3.5, Mdm2-MdmX conf 45.0* and Full FLuc ctr 86.8*.
For COc1ccc(-n2nc3c(N4CCC(C(=O)NC5CCCCC5)CC4)nnc(C)c3c2C)cc1 the results were CHOP UPR activ 3.0, Mdm2 MdmX PPI 97.4*, Beta2AR agonist 12.2, UPR XBP1 act 3.2, Mdm2-MdmX conf 22.1 and Full FLuc ctr 75.6*.
`Cc1ccc(NC(=O)NNC(=O)CN2C(=O)COc3ccccc32)cc1` gave CHOP UPR activ 0.9, Mdm2 MdmX PPI 5.5, Beta2AR agonist -3.1 and UPR XBP1 act -1.4.
COc1cc(/C=C/C(=O)NC(=O)c2ccccc2O)ccc1OC(C)=O was read as CHOP UPR activ -1.1, Mdm2 MdmX PPI 10.4, Beta2AR agonist 0.2 and UPR XBP1 act 1.5.
`CCCCC(=O)NC(c1ccccc1OC)c1ccc2cccnc2c1O` (stereo unspecified) gave Mdm2 ligase inh -12.3, CHOP UPR activ -0.6, Mdm2 MdmX PPI 86.6*, Beta2AR agonist 5.3, UPR XBP1 act 3.6, Dynein cargo inh -0.136, Mdm2-MdmX conf 82.8* and Full FLuc ctr 51.9*.
For COc1ccc(/C=N/NC(=O)c2cccnc2)cc1COc1ccc([N+](=O)[O-])cc1 the results were Mdm2 ligase inh -10.0, CHOP UPR activ -0.6, Mdm2 MdmX PPI 51.5*, Beta2AR agonist 7.8, UPR XBP1 act -0.2, Dynein cargo inh 0.0449, Mdm2-MdmX conf 37.5 and Full FLuc ctr 81.2*.
Screening CCCOc1ccc(C(=O)C(CN2CCOCC2)c2ccccc2)cc1 (stereo unspecified) returned Mdm2 ligase inh 1.4, CHOP UPR activ 32.8, Mdm2 MdmX PPI 91.3*, Beta2AR agonist -10.8, UPR XBP1 act 11.5, Dynein cargo inh -2.42, Mdm2-MdmX conf 84.5* and Full FLuc ctr 25.6.
For COc1ccc(CCN2CC(C(=O)N3CCN(C(C)=O)CC3)CCC2=O)cc1 (stereo unspecified) the results were CHOP UPR activ 0.4, Mdm2 MdmX PPI 24.9, Beta2AR agonist -2.8 and UPR XBP1 act -6.2.
CC(C)C[C@H]1CN=C(Nc2ccccc2)N1CC1CCC(C(C)(C)C)CC1 (stereo partly specified) was read as CHOP UPR activ -0.1, Mdm2 MdmX PPI 100.3*, Beta2AR agonist 32.8, UPR XBP1 act 12.2, Mdm2-MdmX conf 38.6 and Full FLuc ctr 20.5.
For Nc1cc(N)c(OCC(F)(F)F)cc1OCC(F)(F)F the results were Mdm2 ligase inh -3.1, CHOP UPR activ -1.3, Mdm2 MdmX PPI 77.8*, Beta2AR agonist 1.3, UPR XBP1 act -1.7, Dynein cargo inh -0.388 and Mdm2-MdmX conf 13.6.
Screening COc1ccc2cc([C@@H](C)C(=O)O)ccc2c1 returned CHOP UPR activ 1.5, Mdm2 MdmX PPI 7.9, Beta2AR agonist 1.9 and UPR XBP1 act -5.6.
COc1ccc(CNC(=O)c2nccnc2CO)cc1 was read as CHOP UPR activ -1.1, Mdm2 MdmX PPI 1.3, Beta2AR agonist -5.2 and UPR XBP1 act -2.3.
`Cc1ccc(S(=O)(=O)N2CCOCCOCCOCCOCCOCC2)cc1` gave CHOP UPR activ -0.2, Mdm2 MdmX PPI 6.0, Beta2AR agonist -0.8 and UPR XBP1 act -6.3.
`CC1(C)Cc2c(sc(NC(=O)c3ccc(C(=O)c4ccccc4)cc3)c2C#N)C(C)(C)N1` gave CHOP UPR activ -0.9, Mdm2 MdmX PPI 51.6*, Beta2AR agonist 2.1, UPR XBP1 act -9.0, Mdm2-MdmX conf 35.4 and Full FLuc ctr 95.2*.
`CCCc1c(C(=O)Nc2ccc(F)cc2F)cnn1-c1ccccc1` gave Mdm2 ligase inh 3.1, CHOP UPR activ 3.6, Mdm2 MdmX PPI 6.9, Beta2AR agonist -2.8, UPR XBP1 act 2.1 and Dynein cargo inh 0.407.
For O=C(Nc1nc(-c2cccs2)cs1)c1ccc(S(=O)(=O)N2CCCCC2)cc1 the results were Mdm2 ligase inh -2.4, CHOP UPR activ 1.4, Mdm2 MdmX PPI 38.4, Beta2AR agonist 4.3, UPR XBP1 act -0.5 and Dynein cargo inh -0.406.
Screening CCN1CCN(c2ccc(S(=O)(=O)N3CCCCC3)cc2NC(=O)/C=C/c2ccc(OC(F)F)cc2)CC1 returned CHOP UPR activ 2.3, Mdm2 MdmX PPI 82.5*, Beta2AR agonist 27.1, UPR XBP1 act 4.9, Mdm2-MdmX conf 52.4* and Full FLuc ctr 69.3*.
`CN1CCN(C(=O)CCCN2C(=O)/C(=C/c3ccc(Cl)cc3)SC2=S)CC1` gave CHOP UPR activ -0.2, Mdm2 MdmX PPI 52.2*, Beta2AR agonist 5.7, UPR XBP1 act 0.0 and Mdm2-MdmX conf -0.1.
